According to ChEMBL document CHEMBL1667769, “Sodium [2'-[(cyclopropanecarbonyl-ethyl-amino)-methyl]-4'-(6-ethoxy-pyridin-3-yl)-6-methoxy-biphenyl-3-yl]-acetate (AM432): a potent, selective prostaglandin D2 receptor antagonist” (Bioorg Med Chem Lett, 2011):
Values belong to the compound of their own block, whether it stands above or below them. Calls of active or inactive are those of the source. The rule behind the calls is not given here.

What was measured:
[1] = target: T1, Prostaglandin D2 receptor 2 (Homo sapiens, UniProt Q9Y5Y4); test: Displacement of [3H]PGD2 from human CRTh2 receptor expressed in 293 cells by liquid scintillation counting in presence of 0.2 % HSA; type: cell-based, HEK293
T1 sequence (Q9Y5Y4 whole entry): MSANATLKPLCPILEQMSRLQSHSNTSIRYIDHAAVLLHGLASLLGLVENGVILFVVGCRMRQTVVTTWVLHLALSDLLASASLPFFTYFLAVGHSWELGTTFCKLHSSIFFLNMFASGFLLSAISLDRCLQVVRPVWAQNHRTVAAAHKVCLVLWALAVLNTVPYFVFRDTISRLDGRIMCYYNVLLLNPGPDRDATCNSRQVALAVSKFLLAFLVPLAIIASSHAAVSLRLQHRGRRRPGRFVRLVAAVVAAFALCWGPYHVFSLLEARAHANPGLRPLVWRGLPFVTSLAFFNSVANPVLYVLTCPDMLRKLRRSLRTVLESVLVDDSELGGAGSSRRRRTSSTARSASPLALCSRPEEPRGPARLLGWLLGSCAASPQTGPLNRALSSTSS
Summary of the method: (§1)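 Membranes from 293 cells stably expressing human DP₂ incubated with [³H]-PGD₂ and increasing compound concentrations. Membranes harvested and washed; bound [³H]-PGD₂ counted. IC₅₀ taken as concentration giving 50% inhibition of binding. Run without and with 0.2% human serum albumin. Values averaged from three experiments (five for the lead).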

[2] = target: T1, Prostaglandin D2 receptor 2; test: Displacement of [3H]PGD2 from human CRTh2 receptor expressed in 293 cells by liquid scintillation counting; type: cell-based, HEK293; summary of the method: as §1
[3] = target: T2, Peroxisome proliferator-activated receptor alpha (Homo sapiens, UniProt Q07869); test: Inhibition of PPAR alpha
T2 sequence (Q07869 whole entry): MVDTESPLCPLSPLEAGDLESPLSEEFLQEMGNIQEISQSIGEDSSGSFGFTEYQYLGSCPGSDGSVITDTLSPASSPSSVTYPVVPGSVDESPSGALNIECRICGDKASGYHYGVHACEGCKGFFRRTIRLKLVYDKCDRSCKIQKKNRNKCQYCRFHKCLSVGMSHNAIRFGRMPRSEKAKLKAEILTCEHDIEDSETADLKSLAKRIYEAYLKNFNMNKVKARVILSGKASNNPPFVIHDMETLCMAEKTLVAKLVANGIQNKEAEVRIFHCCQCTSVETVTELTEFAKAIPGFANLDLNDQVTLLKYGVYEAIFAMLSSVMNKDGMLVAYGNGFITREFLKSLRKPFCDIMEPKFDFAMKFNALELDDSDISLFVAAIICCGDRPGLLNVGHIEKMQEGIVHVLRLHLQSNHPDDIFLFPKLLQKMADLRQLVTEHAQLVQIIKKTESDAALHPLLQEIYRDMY

[4] = target: T3, Thromboxane A2 receptor (Homo sapiens, UniProt P21731); test: Displacement of [3H]SQ-29548 from TP receptor in human platelet membrane; type: cell membranes
T3 sequence (P21731 whole entry): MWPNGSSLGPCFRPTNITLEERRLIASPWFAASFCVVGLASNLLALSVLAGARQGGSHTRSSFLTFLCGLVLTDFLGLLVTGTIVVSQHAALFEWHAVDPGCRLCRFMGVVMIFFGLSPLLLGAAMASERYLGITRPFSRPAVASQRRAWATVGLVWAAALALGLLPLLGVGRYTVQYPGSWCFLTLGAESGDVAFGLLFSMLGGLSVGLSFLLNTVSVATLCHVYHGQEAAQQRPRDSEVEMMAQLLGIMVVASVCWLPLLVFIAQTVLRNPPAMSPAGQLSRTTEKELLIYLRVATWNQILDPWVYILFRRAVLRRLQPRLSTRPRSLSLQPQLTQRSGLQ
Summary of the method: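 Human TP binding using human platelet membranes and ³H-SQ-29548.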

[5] = target: Cytochrome P450 2C9 (Homo sapiens, UniProt P11712); test: Inhibition of human CYP2C9; type: ADME
[6] = test system: Mus musculus; test: Antiallergic activity in BALB/c mouse assessed as reduction in ovalbumin-induced increase in nasal sneezes at 10 mg/kg, po administered 21 to 25 days after ovalbumin challenge followed by intranasal ovalbumin challenge measured for 8 mins of post dose; type: functional, organism-based; design: dose 10 mg/kg
[7] = target: Peroxisome proliferator-activated receptor delta (Homo sapiens, UniProt Q03181); test: Inhibition of PPAR beta
[8] = target: Prostaglandin G/H synthase 1 (Homo sapiens, UniProt P23219); test: Inhibition of COX-1
[9] = target: Prostacyclin receptor (Homo sapiens, UniProt P43119); test: Displacement of [3H]iloprost from IP receptor in human 293 cell membrane; type: cell membranes
Summary of the method: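 Human IP binding using hIP/293 membranes and ³H-iloprost.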

[10] = target: Peroxisome proliferator-activated receptor gamma (Homo sapiens, UniProt P37231); test: Inhibition of PPAR gamma
[11] = target: T4, Prostaglandin D2 receptor (Homo sapiens, UniProt Q13258); test: Displacement of [3H]PGD2 from DP1 in human platelet membrane; type: cell membranes
T4 sequence (Q13258 whole entry): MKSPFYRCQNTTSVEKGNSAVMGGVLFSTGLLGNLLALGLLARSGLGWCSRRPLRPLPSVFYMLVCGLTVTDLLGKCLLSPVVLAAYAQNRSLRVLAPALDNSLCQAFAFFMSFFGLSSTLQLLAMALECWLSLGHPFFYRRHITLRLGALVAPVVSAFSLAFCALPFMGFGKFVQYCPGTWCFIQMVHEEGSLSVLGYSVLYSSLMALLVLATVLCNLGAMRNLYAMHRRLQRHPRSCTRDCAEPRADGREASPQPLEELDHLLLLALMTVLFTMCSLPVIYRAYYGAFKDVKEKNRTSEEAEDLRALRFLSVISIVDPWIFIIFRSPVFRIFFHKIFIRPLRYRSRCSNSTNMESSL
Summary of the method: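 Human DP₁ binding using ³H-PGD₂ and human platelet membranes.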

[12] = target: Cytochrome P450 2D6 (Homo sapiens, UniProt P10635); test: Inhibition of human CYP2D6; type: ADME
[13] = target: T5, Cytochrome P450 1A2 (Homo sapiens, UniProt P05177); test: Inhibition of human CYP1A2; type: ADME
T5 sequence (P05177 whole entry): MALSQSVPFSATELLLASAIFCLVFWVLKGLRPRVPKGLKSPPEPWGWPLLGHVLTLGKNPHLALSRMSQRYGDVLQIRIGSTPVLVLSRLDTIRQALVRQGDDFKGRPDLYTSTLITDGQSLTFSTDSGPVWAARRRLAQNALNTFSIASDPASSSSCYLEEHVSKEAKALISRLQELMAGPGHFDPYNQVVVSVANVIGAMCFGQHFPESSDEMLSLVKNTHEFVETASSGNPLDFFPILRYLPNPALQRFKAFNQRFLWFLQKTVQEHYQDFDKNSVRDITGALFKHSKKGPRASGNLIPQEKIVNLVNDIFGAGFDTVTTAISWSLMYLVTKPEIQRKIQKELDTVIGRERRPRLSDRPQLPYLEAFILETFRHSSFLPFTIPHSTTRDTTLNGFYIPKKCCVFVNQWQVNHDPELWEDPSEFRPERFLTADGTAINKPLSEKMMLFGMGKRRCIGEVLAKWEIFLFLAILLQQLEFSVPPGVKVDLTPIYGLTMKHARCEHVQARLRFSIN

[14] = target: hERG (KCNH2) (Homo sapiens, UniProt Q12809); test: Inhibition of human ERG at 10 uM by patch-clamp analysis
[15] = target: Cytochrome P450 2C19 (Homo sapiens, UniProt P33261); test: Inhibition of human CYP2C19; type: ADME
[16] = test system: Mus musculus; test: Antiinflammatory activity against cigarette smoke-induced lung inflammation in BALB/c mouse assessed as reduction in bronchoalveolar lavage fluid neutrophils at 50 mg/kg, po for 2 days; type: functional, organism-based; design: dose 50 mg/kg
Summary of the method: (§2)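 Mice exposed to cigarette smoke. Oral dosing at 10 or 50 mg/kg, or 0.5% methylcellulose vehicle, on days −1 through 2. On day 3, euthanized by isoflurane inhalation, then bronchoalveolar lavage with differential counts of neutrophils, lymphocytes and macrophages.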

[17] = target: Cytochrome P450 3A4 (Homo sapiens, UniProt P08684); test: Inhibition of human CYP3A4; type: ADME
[18] = test system: Mus musculus; test: Antiallergic activity in BALB/c mouse assessed as reduction in ovalbumin-induced increase in nasal rubs at 10 mg/kg, po administered 21 to 25 days after ovalbumin challenge followed by intranasal ovalbumin challenge measured for 8 mins of post dose; type: functional, organism-based; design: dose 10 mg/kg
[19] = Half life in dog at 2.5 mg/kg, po or 2 mg/kg, iv; conditions: in vivo
[20] = test system: Canis familiaris; test: AUC in dog at 2.5 mg/kg, po or 2 mg/kg, iv; conditions: in vivo
[21] = test system: Mus musculus; test: Antiinflammatory activity against cigarette smoke-induced lung inflammation in BALB/c mouse assessed as reduction in bronchoalveolar lavage fluid macrophages at 50 mg/kg, po for 2 days; type: functional, organism-based; design: dose 50 mg/kg; summary of the method: as §2
[22] = test system: Mus musculus; test: Antiinflammatory activity against cigarette smoke-induced lung inflammation in BALB/c mouse assessed as reduction in bronchoalveolar lavage fluid macrophages at 10 mg/kg, po for 2 days; type: functional, organism-based; design: dose 10 mg/kg; summary of the method: as §2
[23] = test system: Mus musculus; test: Antiinflammatory activity against cigarette smoke-induced lung inflammation in BALB/c mouse assessed as reduction in bronchoalveolar lavage fluid lymphocytes at 50 mg/kg, po for 2 days; type: functional, organism-based; design: dose 50 mg/kg; summary of the method: as §2
[24] = target: T6, Prostaglandin G/H synthase 2 (Homo sapiens, UniProt P35354); test: Inhibition of COX-2
T6 sequence (P35354 whole entry): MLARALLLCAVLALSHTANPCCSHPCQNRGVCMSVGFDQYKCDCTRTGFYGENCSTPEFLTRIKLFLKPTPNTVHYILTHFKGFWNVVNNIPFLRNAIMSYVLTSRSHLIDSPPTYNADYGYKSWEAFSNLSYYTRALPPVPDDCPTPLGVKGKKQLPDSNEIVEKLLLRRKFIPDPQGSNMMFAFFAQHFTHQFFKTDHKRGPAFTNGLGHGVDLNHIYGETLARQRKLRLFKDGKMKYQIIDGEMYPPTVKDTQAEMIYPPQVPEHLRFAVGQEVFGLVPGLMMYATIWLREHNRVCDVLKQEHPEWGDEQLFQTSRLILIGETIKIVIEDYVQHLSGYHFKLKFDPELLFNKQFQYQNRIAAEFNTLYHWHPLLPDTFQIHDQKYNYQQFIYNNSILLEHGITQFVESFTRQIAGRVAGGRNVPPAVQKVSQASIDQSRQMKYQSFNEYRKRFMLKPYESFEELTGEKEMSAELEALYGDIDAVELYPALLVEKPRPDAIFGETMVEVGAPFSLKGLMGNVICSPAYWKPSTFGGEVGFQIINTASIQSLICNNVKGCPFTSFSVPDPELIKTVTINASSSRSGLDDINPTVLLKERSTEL

[25] = Cmax in dog at 2.5 mg/kg, po or 2 mg/kg, iv; conditions: in vivo
[26] = test system: Mus musculus; test: Antiinflammatory activity against cigarette smoke-induced lung inflammation in BALB/c mouse assessed as reduction in bronchoalveolar lavage fluid lymphocytes at 10 mg/kg, po for 2 days; type: functional, organism-based; design: dose 10 mg/kg; summary of the method: as §2
[27] = Clearance in dog at 2.5 mg/kg, po or 2 mg/kg, iv; conditions: in vivo
[28] = test system: Mus musculus; test: Antiinflammatory activity against cigarette smoke-induced lung inflammation in BALB/c mouse assessed as reduction in bronchoalveolar lavage fluid neutrophils at 10 mg/kg, po for 2 days; type: functional, organism-based; design: dose 10 mg/kg; summary of the method: as §2

Chain of Cytochrome P450 3A4 (P08684 whole entry): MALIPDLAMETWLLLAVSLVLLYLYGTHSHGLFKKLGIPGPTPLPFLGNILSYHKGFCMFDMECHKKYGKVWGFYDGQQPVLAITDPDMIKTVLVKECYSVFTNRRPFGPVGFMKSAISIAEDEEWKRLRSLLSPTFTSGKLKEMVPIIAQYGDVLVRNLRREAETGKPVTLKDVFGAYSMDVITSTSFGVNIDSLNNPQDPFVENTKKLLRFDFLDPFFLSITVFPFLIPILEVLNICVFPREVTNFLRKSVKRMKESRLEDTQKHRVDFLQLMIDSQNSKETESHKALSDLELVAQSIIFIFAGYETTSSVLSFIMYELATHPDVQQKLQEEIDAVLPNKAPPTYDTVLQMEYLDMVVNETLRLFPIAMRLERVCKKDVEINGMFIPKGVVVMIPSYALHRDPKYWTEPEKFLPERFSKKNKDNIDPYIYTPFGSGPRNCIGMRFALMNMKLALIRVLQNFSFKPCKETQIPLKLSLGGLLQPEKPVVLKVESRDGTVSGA
Chain of Peroxisome proliferator-activated receptor gamma (P37231 whole entry, looked up): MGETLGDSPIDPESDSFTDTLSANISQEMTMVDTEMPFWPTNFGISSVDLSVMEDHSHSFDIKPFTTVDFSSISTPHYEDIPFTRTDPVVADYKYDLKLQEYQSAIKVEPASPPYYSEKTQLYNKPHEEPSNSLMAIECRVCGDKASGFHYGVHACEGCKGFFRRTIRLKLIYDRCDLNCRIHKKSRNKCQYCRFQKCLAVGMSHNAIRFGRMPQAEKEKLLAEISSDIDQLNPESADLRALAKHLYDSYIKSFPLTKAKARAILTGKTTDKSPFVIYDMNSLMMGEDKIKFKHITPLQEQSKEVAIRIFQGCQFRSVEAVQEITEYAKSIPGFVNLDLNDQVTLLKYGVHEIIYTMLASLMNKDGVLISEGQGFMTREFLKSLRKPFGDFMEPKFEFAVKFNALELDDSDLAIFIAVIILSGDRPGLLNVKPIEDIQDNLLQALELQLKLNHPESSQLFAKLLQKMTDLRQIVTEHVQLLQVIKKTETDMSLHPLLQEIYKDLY
Chain of Peroxisome proliferator-activated receptor delta (Q03181 whole entry, looked up): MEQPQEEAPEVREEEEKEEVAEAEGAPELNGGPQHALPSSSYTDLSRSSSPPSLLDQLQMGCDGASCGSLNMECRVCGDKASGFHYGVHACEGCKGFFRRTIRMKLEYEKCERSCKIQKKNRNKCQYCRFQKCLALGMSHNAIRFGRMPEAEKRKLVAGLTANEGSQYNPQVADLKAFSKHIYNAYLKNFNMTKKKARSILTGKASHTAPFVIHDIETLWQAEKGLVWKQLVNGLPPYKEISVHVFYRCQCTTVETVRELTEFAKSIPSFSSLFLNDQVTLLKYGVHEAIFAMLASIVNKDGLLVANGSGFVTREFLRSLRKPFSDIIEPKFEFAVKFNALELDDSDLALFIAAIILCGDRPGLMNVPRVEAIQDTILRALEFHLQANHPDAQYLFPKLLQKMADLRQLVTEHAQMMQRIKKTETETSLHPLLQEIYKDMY
Chain of Cytochrome P450 2D6 (P10635 whole entry): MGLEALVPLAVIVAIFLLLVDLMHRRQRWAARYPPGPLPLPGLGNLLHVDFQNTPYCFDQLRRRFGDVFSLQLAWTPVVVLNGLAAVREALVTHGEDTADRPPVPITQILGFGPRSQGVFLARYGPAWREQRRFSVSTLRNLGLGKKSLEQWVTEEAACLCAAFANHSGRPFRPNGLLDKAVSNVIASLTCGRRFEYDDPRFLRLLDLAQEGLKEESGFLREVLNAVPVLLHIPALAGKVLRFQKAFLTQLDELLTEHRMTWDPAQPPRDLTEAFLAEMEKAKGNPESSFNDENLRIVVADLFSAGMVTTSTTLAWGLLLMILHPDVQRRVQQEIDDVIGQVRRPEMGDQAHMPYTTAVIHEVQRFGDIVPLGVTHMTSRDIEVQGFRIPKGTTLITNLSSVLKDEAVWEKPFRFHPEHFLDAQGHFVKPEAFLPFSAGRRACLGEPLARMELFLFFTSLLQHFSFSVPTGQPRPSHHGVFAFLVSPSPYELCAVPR
Chain of Cytochrome P450 2C19 (P33261 whole entry): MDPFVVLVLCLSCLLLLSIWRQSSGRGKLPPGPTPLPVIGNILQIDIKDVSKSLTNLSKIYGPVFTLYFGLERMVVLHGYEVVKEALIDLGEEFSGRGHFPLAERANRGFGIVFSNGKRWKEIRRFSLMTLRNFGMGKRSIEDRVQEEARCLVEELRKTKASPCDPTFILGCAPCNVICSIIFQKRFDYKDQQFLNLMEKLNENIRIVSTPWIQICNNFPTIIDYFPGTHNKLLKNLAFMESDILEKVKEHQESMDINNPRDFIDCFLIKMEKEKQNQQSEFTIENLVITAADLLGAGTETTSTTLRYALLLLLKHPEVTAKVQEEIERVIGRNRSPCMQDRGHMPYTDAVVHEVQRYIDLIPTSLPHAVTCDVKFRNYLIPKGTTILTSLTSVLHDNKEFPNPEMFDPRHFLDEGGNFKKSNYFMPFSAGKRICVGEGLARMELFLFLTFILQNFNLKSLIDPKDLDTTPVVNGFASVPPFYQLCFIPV
Chain of Cytochrome P450 2C9 (P11712 whole entry): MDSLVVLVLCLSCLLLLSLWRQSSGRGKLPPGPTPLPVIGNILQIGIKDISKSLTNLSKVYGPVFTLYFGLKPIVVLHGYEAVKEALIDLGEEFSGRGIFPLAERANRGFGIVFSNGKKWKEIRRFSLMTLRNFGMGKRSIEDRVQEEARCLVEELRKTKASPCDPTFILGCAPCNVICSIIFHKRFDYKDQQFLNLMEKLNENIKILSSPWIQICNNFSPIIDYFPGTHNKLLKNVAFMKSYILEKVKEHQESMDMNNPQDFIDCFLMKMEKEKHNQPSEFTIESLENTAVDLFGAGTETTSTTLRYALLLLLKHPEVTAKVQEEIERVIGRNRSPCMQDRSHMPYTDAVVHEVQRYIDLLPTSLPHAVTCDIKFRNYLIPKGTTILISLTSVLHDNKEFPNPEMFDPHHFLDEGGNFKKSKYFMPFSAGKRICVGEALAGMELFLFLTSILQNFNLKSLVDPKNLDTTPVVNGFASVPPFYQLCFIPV
Chain of Prostaglandin G/H synthase 1 (P23219 whole entry): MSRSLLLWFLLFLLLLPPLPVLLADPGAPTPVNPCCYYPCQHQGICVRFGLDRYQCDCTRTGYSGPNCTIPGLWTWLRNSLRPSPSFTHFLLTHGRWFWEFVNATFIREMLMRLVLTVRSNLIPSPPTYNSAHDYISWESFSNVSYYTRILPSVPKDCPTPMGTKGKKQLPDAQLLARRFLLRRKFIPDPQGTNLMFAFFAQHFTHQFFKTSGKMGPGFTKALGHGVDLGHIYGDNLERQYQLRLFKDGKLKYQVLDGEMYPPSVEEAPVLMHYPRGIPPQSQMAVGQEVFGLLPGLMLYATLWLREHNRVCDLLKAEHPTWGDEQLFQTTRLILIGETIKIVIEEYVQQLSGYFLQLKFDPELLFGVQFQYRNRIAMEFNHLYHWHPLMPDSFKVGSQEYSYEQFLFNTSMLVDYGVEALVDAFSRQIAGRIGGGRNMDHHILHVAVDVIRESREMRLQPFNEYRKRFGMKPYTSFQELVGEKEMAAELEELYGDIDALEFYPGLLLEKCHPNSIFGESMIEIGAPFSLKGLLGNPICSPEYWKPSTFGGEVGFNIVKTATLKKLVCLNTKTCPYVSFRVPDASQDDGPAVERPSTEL
Chain of Prostacyclin receptor (P43119 whole entry): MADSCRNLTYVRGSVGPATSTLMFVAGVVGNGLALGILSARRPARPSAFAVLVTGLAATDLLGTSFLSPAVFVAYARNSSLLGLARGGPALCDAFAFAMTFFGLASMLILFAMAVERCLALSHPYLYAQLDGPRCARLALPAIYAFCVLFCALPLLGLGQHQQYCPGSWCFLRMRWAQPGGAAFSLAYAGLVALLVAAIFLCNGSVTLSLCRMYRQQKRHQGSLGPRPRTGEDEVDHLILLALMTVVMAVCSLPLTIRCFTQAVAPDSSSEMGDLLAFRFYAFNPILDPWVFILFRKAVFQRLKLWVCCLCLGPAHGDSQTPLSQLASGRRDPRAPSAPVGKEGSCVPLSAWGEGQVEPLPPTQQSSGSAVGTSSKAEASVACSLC

IC50 [1]: 60 nM
IC50 [2]: 7 nM
SMILES: CCN(Cc1cc(NC(C)=O)ccc1-c1cc(CC(=O)O)ccc1OC)C(=O)OCc1ccccc1

IC50 [1]: 90 nM
IC50 [2]: 3 nM
SMILES: CCN(Cc1cc(NS(=O)(=O)c2ccc(Cl)cc2)ccc1-c1cc(CC(=O)O)ccc1OC)C(=O)OCc1ccccc1

IC50 [3]: > 250 µM
IC50 [4]: > 100 µM
IC50 [5]: > 50 µM
IC50 [7]: > 250 µM
IC50 [8]: > 100 µM
IC50 [1]: 31 nM
IC50 [2]: 6 nM
IC50 [9]: > 100 µM
IC50 [10]: > 250 µM
IC50 [11]: 26.7 µM
IC50 [12]: > 50 µM
IC50 [13]: > 50 µM
IC50 [15]: > 50 µM
IC50 [17]: > 50 µM
half-life [19]: 360 min
AUC [20]: 87 µg/mL
IC50 [24]: > 100 µM
Cmax [25]: 30 µM
clearance [27]: 0.5 mL/min/kg
SMILES: CCOc1ccc(-c2ccc(-c3cc(CC(=O)[O-])ccc3OC)c(CN(CC)C(=O)C3CC3)c2)cn1.[Na+]
Activity [6]: Active
inhibition at 10 µM [14]: 11%
Activity [16]: Active
Activity [18]: Active
Activity [21]: Active
Activity [22]: inactive
Activity [23]: Active
Activity [26]: inactive
Activity [28]: Active

IC50 [1]: 60 nM
IC50 [2]: 9 nM
SMILES: CCN(Cc1cc(-c2ccc(F)cn2)ccc1-c1cc(CC(=O)O)ccc1OC)C(=O)C1CC1

IC50 [1]: 37 nM
IC50 [2]: 27 nM
SMILES: CCN(Cc1cc(-c2cnn(C)c2)ccc1-c1cc(CC(=O)O)ccc1OC)C(=O)C1CC1
